Source: PubChem (Johns Hopkins Ion Channel Center)
MrgX1 antagonist: antagonists of human MrgX1 receptor, primary screen, HEK293 cells, Fluo-4 calcium flux; actives 1.3% (n = 310,000); B-score at 10 µM; BAM8-22 antagonism; stronger effect = lower value; Mas-related G-protein coupled receptor member X1 (Homo sapiens), Q96LB2;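 active = calcium-response B-score plate-corrected more than 3 library SD below zero, starting fluorescence within 5 deviations, no agonist response on first addition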;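 also: peak minus trough fluorescence over baseline after final BAM8-22 challenge near maximal dose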
Target sequence (Q96LB2 whole entry, looked up): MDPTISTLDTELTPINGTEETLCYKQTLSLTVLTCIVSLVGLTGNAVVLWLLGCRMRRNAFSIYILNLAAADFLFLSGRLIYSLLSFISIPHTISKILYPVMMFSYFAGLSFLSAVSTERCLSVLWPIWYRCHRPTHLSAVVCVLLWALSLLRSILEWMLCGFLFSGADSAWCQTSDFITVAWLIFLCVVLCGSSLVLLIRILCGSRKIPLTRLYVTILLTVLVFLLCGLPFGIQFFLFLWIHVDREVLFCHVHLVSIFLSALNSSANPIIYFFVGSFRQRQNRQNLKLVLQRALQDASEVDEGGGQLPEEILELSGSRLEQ
MrgX1 allo act: positive allosteric modulators of MrgX1, primary screen, HEK293 cells, Fluo-4 calcium flux | FDSS; stronger effect = higher value | AID 588675, 2011 | Mas-related G-protein coupled receptor member X1 (Homo sapiens), Q96LB2 | B-score at 10 µM | actives 0.63% (n = 310,000);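 active = plate-corrected calcium response at least 3 library SD above typical, normal starting fluorescence, not activating the receptor alone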;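 also: compound read alongside a low EC10 to EC30 dose of BAM8-22 agonist; peak minus trough fluorescence over baseline measured at the second addition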
MrgX1 agonist: agonists of human MrgX1 receptor, primary screen, HEK293 cells, Fluo-4 calcium flux; Fluo-4 calcium fluorescence, agonist mode; stronger effect = higher value; Mas-related G-protein coupled receptor member X1 (Homo sapiens), Q96LB2; B-score at 10 µM; actives 0.44% (n = 310,000);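 active = calcium response B-score plate-corrected fluorescence ratio at least 3 library SD, with starting fluorescence B-score inside 5 SD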
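Test system: HEK293 cells stably expressing human MrgX1 receptor; amount: 15,000 cells per well; doses: compound delivered in addition one of three; times: overnight plating before 1 h dye loading; detection: Fluo-4 NW calcium-flux fluorescence, kinetic read; read-out basis: B-scored fluorescence response ratio; controls: positive and negative controls per plate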
RGS4 inh: RGS4 inhibitors, primary screen, cell-based, HEK293 M3R inducible RGS4, calcium flux; Regulator of G-protein signaling 4 (Homo sapiens), P49798; Fluo-4 calcium flux; stronger effect = higher value; triggered by carbachol at its EC20; B-score at 10 µM; actives 0.45% (n = 310,000);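 active = B-score, a plate-corrected calcium signal, over three deviations above library mean, with baseline fluorescence within five deviations of library mean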;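 also: RGS4 expression induced by doxycycline in cells with stable M3 receptor; B-score is computed from the integrated fluorescence ratio over baseline after carbachol; higher B-score means a larger calcium signal and so more RGS4 inhibition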
Target sequence (P49798 whole entry, looked up): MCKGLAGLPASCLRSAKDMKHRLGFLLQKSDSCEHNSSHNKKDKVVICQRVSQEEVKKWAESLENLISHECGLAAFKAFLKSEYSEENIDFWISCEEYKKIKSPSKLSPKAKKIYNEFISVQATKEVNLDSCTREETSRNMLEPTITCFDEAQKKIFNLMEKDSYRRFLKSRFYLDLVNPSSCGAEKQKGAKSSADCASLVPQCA
RGS4 pot: RGS4 potentiators or activators, primary screen, cell-based, HEK293 M3R inducible RGS4, calcium flux; actives 0.92% (n = 310,000); AID 463111, 2010; B-score at 10 µM; carbachol calcium flux Fluo4; stronger effect = lower value;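 active = B-score of the integrated calcium signal more than 4 SD below the library mean, with starting fluorescence not abnormally high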;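 also: negative B-score means reduced calcium response which marks RGS4 activation or potentiation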
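Material: M3R-expressing HEK293 line, RGS4 induced by doxycycline | Schedule: Overnight RGS4 induction, 30 min dye load 37 °C, 20 min compound RT | Measured by: Fluo4 fluorescence kinetic imaging of calcium | Read-out: Integrated calcium ratio converted to B score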
RGS4 activ val: reduced carbachol calcium response, RGS4-induced M3R cells, confirmation, RGS4 activator project, cell-based, HEK293 M3R/RGS4 inducible, calcium flux, duplicate; shares compounds with RGS4 pot; actives 89% (n = 1,100); inhibition, % at 10 µM; carbachol calcium flux Fluo4;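 active = inhibition above 3 SD of the buffer control wells, cut at about 41% in these data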;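 also: signal is the integrated peak-minus-minimum Fluo4 fluorescence over baseline ratio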
RGS4 act ctr: RGS4 activator counter-screen hit in non-induced cells. HEK293 M3R non-induced RGS4, Fluo4 calcium flux; after carbachol challenge at its EC90. inhibition, % at 10 µM. actives 82% (n = 1,100). shares compounds with RGS4 pot. AID 602283;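 active = inhibition exceeding 3 SD of buffer-only control wells, cut at about 26% in these data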;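 also: percent drop in integrated peak-minus-baseline over baseline Fluo4 ratio after carbachol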
* hit, by the source's call; i = inactive; . = no result shown. Rows were chosen to be rich in hits. Some 3.5% of all compounds tested hit in one or more screens of this group.

SMILES | MrgX1 antagonist | MrgX1 allo act | MrgX1 agonist | RGS4 inh | RGS4 pot | RGS4 activ val | RGS4 act ctr
Cc1cc(NC(=O)c2cnn3c(C(F)(F)F)cc(-c4ccccc4)nc23)no1 | i | i | i | i | -10* | 94* | 74*
COc1ccc(CCNC(=O)C(=O)NCC2OCCCN2S(=O)(=O)c2cc(C)ccc2C)cc1 (stereo unspecified) | i | i | i | i | i | . | .
Cc1ncc(CN2CCCC(C(=O)Nc3ccc(-c4cscn4)cc3)C2)cn1 (stereo unspecified) | i | i | i | i | i | . | .
Cc1ccc(NC(=O)c2cccc(Oc3ccc([N+](=O)[O-])cc3)c2)c(C(=O)O)c1 | i | i | i | i | i | . | .
CCN(Cc1ccccc1)Cc1ccc(OCc2ccccc2)cc1 | i | i | i | i | -8.3* | 93* | 70*
CCN(CC)c1ccc(N=C2C(=O)Nc3ccccc32)cc1 | i | i | i | i | -11* | 84* | 39*
N#Cc1c(NCCN)nc(-c2ccco2)c2c1CCCC2 | i | i | i | i | i | . | .
COCCCNC(=O)C1CCC(CNS(=O)(=O)c2ccc(Cl)cc2)CC1 (stereo unspecified) | i | i | i | i | i | . | .
CCN(Cc1ccccc1)C(=O)Cn1cc(S(=O)(=O)NC)c(S(=O)(=O)NC)c1 | i | i | i | i | i | . | .
Cn1ccnc1C1CCCCN1Cc1nc(Cc2ccccc2F)no1 (stereo unspecified) | i | i | i | i | i | . | .
C=CCn1c(SCC(=O)N2CCc3ccccc3C2)nc2sc(C)c(C)c2c1=O | i | i | i | i | -7.9* | 85* | 58*
CC1(C)CC(=O)C=C(NCc2cccc(C(F)(F)F)c2)C1 | i | i | i | i | -8.7* | 0 | 0
CSC1=NCCN1C(=O)COc1ccc2ccccc2c1 | i | i | i | i | -9.5* | 0 | 0
O=C1NCCCc2c1oc1ccc(O)cc21 | i | i | i | i | i | . | .
CC12CCC(=O)N1C(C(=O)Nc1nc(-c3ccc(F)c(F)c3)cs1)CS2 (stereo unspecified) | i | i | i | i | i | . | .
COc1ccccc1-c1cc(C(=O)N2CCN(S(=O)(=O)c3ccc(C)cc3)CC2)[nH]n1 | i | i | i | i | i | . | .
COc1ccc(C(=O)c2sc3nc(C)cc(-c4cccs4)c3c2N)cc1OC | i | i | i | i | -8.7* | 83* | 71*
Cc1ccccc1C1c2[nH]c3ccccc3c2CCN1CCCn1cccn1 (stereo unspecified) | i | i | i | i | -7.7* | 93* | 91*
O=C(CN(C(=O)CNC(=O)c1cccs1)c1ccc(F)cc1)NC1CCCC1 | i | i | i | i | i | . | .
Brc1cccc(OCCCCN2CCCCC2)c1 | i | i | i | i | -8.6* | 92* | 66*
COc1ccc(CC(=O)Nc2nc(-c3ccc(F)c(F)c3)cs2)cc1 | i | i | i | i | -10* | 92* | 96*
CC1CCCN(CCCCOc2cccc(Br)c2)C1 (stereo unspecified) | i | i | i | i | -7.5* | 92* | 64*
COc1cccc(CNC(=O)CCC2CCCN(c3cc(C)nc(N4CCCC4)n3)C2)c1 (stereo unspecified) | i | i | i | i | -12* | 92* | 94*
CCC(C)c1ccccc1NC(=O)CN1CCN(C/C=C/c2ccccc2)CC1 (stereo unspecified) | i | i | i | i | -10* | 76* | 84*
CN1CCN(CCC2Oc3cc([N+](=O)[O-])ccc3NC2=O)CC1 (stereo unspecified) | i | i | i | i | i | . | .
SMILES | MrgX1 antagonist | MrgX1 allo act | MrgX1 agonist | RGS4 inh | RGS4 pot | RGS4 activ val | RGS4 act ctr
Cc1ccc(C)c(N(C)S(=O)(=O)c2ccc3c(c2)oc(=O)n3C)c1 | i | i | i | i | i | . | .
Cc1csc(NC(=O)c2c(O)c3c(n(CC(C)C)c2=O)CCCC3)n1 | i | i | i | i | -8.9* | 57* | 0
CCCCCCCCCC[n+]1cccc2c3ccccc3ccc21 | . | . | . | i | -10* | . | .
CC(C)(CO)NCC(O)COc1ccc2c(c1)CCC2 (stereo unspecified) | i | i | i | i | i | . | .
Cc1nn(CC(=O)NCc2ccc(OC(C)C)cc2)c(=O)c2cc(-c3ccccc3)nn12 | i | i | i | i | i | . | .
COc1ccc(CC2(C)OC(c3ccc(C)c([N+](=O)[O-])c3)=NN2C(C)=O)cc1 (stereo unspecified) | i | i | i | i | i | . | .
CCN(CC)S(=O)(=O)c1cc(C)c(C)cc1Br | i | i | i | i | i | . | .
c1ccc(-c2nnc(N3CCN(c4ccccn4)CC3)c3ccccc23)cc1 | i | i | i | i | -8* | 92* | 79*
Cc1nn(-c2ccc(N3CCCCC3)nn2)c(C)c1CCC(=O)Nc1ccc(F)c(F)c1 | i | i | i | i | -8.5* | 64* | 49*
CCOC(=O)c1c(-c2ccccc2)oc2ccc(O)c(CN3CCN(C)CC3)c12 | i | i | i | i | -8.1* | 69* | 49*
CCOC(=O)C1(CC2CC2)CCN(Cc2ccc(C(=O)OC)cc2)CC1 | i | i | i | i | -8.7* | 93* | 49*
COc1ccccc1CNC(c1ccccc1)c1ccccc1 | i | i | i | i | i | . | .
CC#CC(=O)N1CCCC(Cc2cccc(OC)c2)(C(=O)OCC)C1 (stereo unspecified) | i | i | i | i | i | . | .
CC1=C(C(=O)OCC2CCCO2)C(c2ccccc2)C2=C(CC(C)(C)CC2=O)N1 (stereo unspecified) | i | i | i | i | -8.2* | 0 | 0
COC(C[C@@H](O)[C@@H](C)[C@@H](O)COCc1ccccc1)OC | . | . | . | i | i | . | .
Cn1nc(C(F)(F)F)c2cc(NC(=O)OCc3ccc(F)cc3)sc21 | i | i | i | i | -7.9* | 74* | 84*
